For data set [1], the system named is T47D. In words: Cytotoxicity against human T47D cells at 50 ug/ml after 48 hrs by MTS assay relative to control. Format: functional. The gist of the method:
(§1)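 Single-concentration screen at 50 μg/mL against T-47D and K562 cells, activity expressed relative to a vehicle control set at 100. Means ± SDs from triplicated experiments.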
(Formazan colour is commonly taken as a measure of viable cells.)

The subject of data set [2] is K562. Put plainly: Cytotoxicity against human K562 cells at 50 ug/ml after 48 hrs by MTS assay relative to control. The data set is classed as functional. The gist of the method:
as §1

Data set [3] can be described thus: Cytotoxicity against human Hep3B cells after 48 hrs by MTS assay. Format: functional, Hep 3B2. The procedure, abridged: (§2)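 MTS assay on cancer cell lines and nontumor NIH3T3 cells. MTS50 is the concentration giving 50% reduction of MTS signal versus control. Dose-response tests run in triplicate over three independent experiments, means ± SDs against vehicle control.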

For data set [4], the system named is MDA-MB-231. Put plainly: Induction of morphological changes in human MDA-MB-231 cells at 50 ug/ml. The data set is classed as functional, cell-based.
Data set [5] concerns T47D. In words: Ratio of CDDP IC50 to compound IC50 for human T47D cells. The data set is classed as functional.
For data set [6], the system named is T47D. In words: Cytotoxicity against human T47D cells after 48 hrs by MTS assay. Format: functional. The gist of the method: as §2
Data set [7] deals with Mus musculus. In words: Toxicity in human Hep3B cells xenografted athymic nude mouse assessed as mortality at 10 mg/kg, ip qd for 8 days. Format: organism-based, Hep 3B2. Also on record: dose 10 mg/kg, route intraperitoneal. The settings on record: in vivo, 192 h. The procedure, abridged:
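Athymic nude mice bearing subcutaneous human Hep3B hepatocellular carcinoma xenografts, five per group, received 10 mg/kg/day intraperitoneally once daily, with a vehicle-treated control group. Deaths were recorded over the treatment period.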
For orientation: A xenograft is tissue or cells of one species grown in another, often human tumour cells in immunodeficient mice.

Data set [8] has as its system K562. Put plainly: Cytotoxicity against human K562 cells after 48 hrs by MTS assay. Format: functional. The procedure, abridged: as §2
The nature of data set [9]: Down regulation of CCL5 gene expression in human KYSE-150 cells at 8.5 ug/ml after 48 hrs. The data set is classed as functional, cell-based. The gist of the method:
(§3)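 KYSE150 esophageal cancer cells treated with 8.5 μg/mL for 48 h alongside a vehicle control. Total RNA extracted and gene expression change expressed as percent change in detection signal versus control.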

Data set [10] relates to Hs-578T. In words: Induction of morphological changes in human Hs578T cells at 50 ug/ml. The data set is classed as functional, cell-based.
In data set [11] the test system is K562. In words: Inhibition of colony formation in human K562 cells at 50 ug/ml after 24 hrs by anchorage-dependent clonogenicity assay. The data set is classed as functional, cell-based. The gist of the method:
(§4)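 Anchorage-dependent clonogenicity assay on K562 and T47D cells. Treatment at 50 μg/mL for 24 h, then colony formation scored as percent inhibition versus vehicle control.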

For data set [12], the system named is Hs-578T. In words: Cytotoxicity against human Hs578T cells after 48 hrs by MTS assay. The data set is classed as functional. The procedure, abridged: as §2
In data set [13] the test system is Mus musculus. In words: Toxicity in human Hep3B cells xenografted athymic nude mouse assessed as changes in histological appearance of vital organs at 10 mg/kg, ip qd for 8 days by ematoxylin and eosin staining. The settings on record: in vivo, 192 h. The data set is classed as organism-based, Hep 3B2. Details: dose 10 mg/kg, route intraperitoneal. The procedure, abridged:
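Human Hep3B hepatocellular carcinoma cells grown as subcutaneous xenografts in athymic nude mice, five per group, given daily intraperitoneal injection at 10 mg/kg/day alongside vehicle controls. After 8 days of treatment, vital organs were collected, stained with hematoxylin and eosin, and examined for tissue damage at the histological level.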

Data set [14] has as its system MDA-MB-231. Put plainly: Cytotoxicity against human MDA-MB-231 cells after 48 hrs by MTS assay. The data set is classed as functional. The gist of the method: as §2
A short description of data set [15]: Solubility of the compound in physiological saline. The data set is classed as physicochemical. The settings on record: buffer.
Data set [16] is described as follows: Up-regulation of CLGN gene expression in human KYSE-150 cells at 8.5 ug/ml after 48 hrs. The data set is classed as functional, cell-based. The procedure, abridged: as §3
Data set [17] has as its system T47D. Put plainly: Induction of morphological changes in human T47D cells at 50 ug/ml. The data set is classed as functional, cell-based.
The test system of the next data set is Hep 3B2. Put plainly: Antitumor activity against human Hep3B cells xenografted in athymic nude mouse assessed as disappearance of tumor at 10 mg/kg, ip qd for 8 days. Format: functional, organism-based. Also on record: dose 10 mg/kg. The following applies: in the assay text read “for 9 days” for “for 8 days”. The gist of the method:
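Subcutaneous Hep3B hepatocellular carcinoma xenografts in athymic nude mice, five per group, vehicle control group. Dosing 10 mg/kg/day by daily intraperitoneal injection, 9 days. Tumor volume (mm3) followed, given as mean + SD, Student's t test. Vital organs examined by hematoxylin and eosin histology.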

The subject of the next data set is SK-HEP1. In words: Cytotoxicity against human SKHEP1 cells after 48 hrs by MTS assay. Format: functional. The gist of the method:
as §2

Data set [18] concerns T47D. In words: Inhibition of colony formation in human T47D cells at 50 ug/ml after 24 hrs by anchorage-dependent clonogenicity assay. The data set is classed as functional, cell-based. The procedure, abridged: as §4
A further data set has as its system SAOS-2. In words: Cytotoxicity against human Saos2 cells after 48 hrs by MTS assay. Format: functional. The gist of the method: as §2
Data set [19] can be described thus: Cytotoxicity against mouse NIH/3T3 cells after 48 hrs by MTS assay. The data set is classed as cell-based, NIH3T3. The following applies: read-out: MTS50. The gist of the method:
as §2

Another data set concerns A549. In words: Cytotoxicity against human A549 cells after 48 hrs by MTS assay. The data set is classed as functional. The gist of the method: as §2

Values after ≈ are worked out from the molar mass of the structure shown. Active and inactive are the calls of the source. No cut-off for these calls is given here.

Consider `N#Cc1ccc2cccc(O)c2n1`, for which the results for the Activity in the data set on T47D [1] and in the data set on K562 [2] were 72.92% and 23.08%, respectively.

For `O=Cc1ccc2cccc(O)c2n1`, the MTS50 in data set [3] is 6.25 µg/mL; in the data set on T47D [6] it was 12.5 µg/mL; with K562 [8], 12.5 µg/mL; in the data set with Hs-578T [12], 12.5 µg/mL; with MDA-MB-231 [14], 12.5 µg/mL; in the data set on SK-HEP1, 12.5 µg/mL. Further, the MTS50 in the data set with SAOS-2 was 12.5 µg/mL; in the data set on A549 it was over 50 µg/mL. The result in the data set with MDA-MB-231 [4], in the data set on Hs-578T [10], with T47D [17] and in the data set on Hep 3B2 was Active. The “Ratio IC50” value with T47D [5] stood at 4. Besides, the Activity entry in the data set with Mus musculus [7] was “Non-toxic”; in data set [9] it was 53.4%; with T47D [1] it was 8.37%; in the data set with Mus musculus [13], “Non-toxic”; with K562 [2] it was 7%; in [16], 65.4%. Moreover, the inhibition entry with K562 [11] and in the data set with T47D [18] was “Dose-dependent effect” throughout. Also, in data set [15], the solubility entry is “Insoluble”. The CC50 at 48 h in data set [19] came to 7 µg/mL (≈ 40.4 µM).

In the case of `Cc1ccc2cccc(O)c2n1` [8-HYDROXY QUINALDINE], the Activity is given as 46.54% in the data set with T47D [1] and 34.46% in the data set on K562 [2].

On to `COc1cccc2ccc(C)nc12`, for which the Activity with T47D [1] came to 37.92%; with K562 [2], 27.15%.

For `CCOc1cccc2ccc(C)nc12`, the figures for the Activity with T47D [1] and in the data set with K562 [2] were 63.43% and 21.38%, respectively.

With `Oc1cccc2cccnc12` [OXYQUINOLINE], the Activity in the data set on T47D [1] is 52.6%; in the data set on K562 [2], 26.66%.

`Cc1ccc2cccc(OCCN3CCCCC3)c2n1`: the Activity was found to be 69.2% in the data set with T47D [1] and 27.43% in the data set with K562 [2].

Source of the values: ChEMBL document CHEMBL2321796, “Synthesis of 8-hydroxyquinoline derivatives as novel antitumor agents” (ACS Med Chem Lett, 2013).
